Compound activity: PubChem, several laboratories
This is a sample that favours compounds with a hit; in the whole collection about 1.9% have one here.
UHRF1 binding – blocks human UHRF1 binding to methylated DNA. Q96T88. UHRF1 binding to methylated oligo, TR-FRET. inhibition, % at 4.4 µM. actives 0.75% (n = 370,000). AID 687016; in the data active means inhibition above about 21%;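 further: UHRF1 SRA domain binding a hemimethylated CpG hairpin DNA probe; 0% = median of test compound wells and 100% = reference inhibitor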
MBD2 DNA inh – inhibitors of human MBD2 binding to methylated oligonucleotide. TR-FRET. inhibition, % at 4.4 µM. Q9UBB5. actives 0.31% (n = 370,000); in the data active means inhibition above about 13%
TDP2 absorb – blocks human TDP2 phosphodiesterase activity | actives 0.34% (n = 370,000) | inhibition, % at 12.8 µM | recombinant TDP2, T5PNP hydrolysis, p-nitrophenol absorbance 415 nm | O95551;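 active means inhibition above the mean of all tested compounds plus 3 SD, set per campaign, cut at about 25% in these data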;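 further: 0% = DMSO with enzyme and 100% = buffer with substrate but no TDP2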
Target sequence (O95551 whole entry, looked up): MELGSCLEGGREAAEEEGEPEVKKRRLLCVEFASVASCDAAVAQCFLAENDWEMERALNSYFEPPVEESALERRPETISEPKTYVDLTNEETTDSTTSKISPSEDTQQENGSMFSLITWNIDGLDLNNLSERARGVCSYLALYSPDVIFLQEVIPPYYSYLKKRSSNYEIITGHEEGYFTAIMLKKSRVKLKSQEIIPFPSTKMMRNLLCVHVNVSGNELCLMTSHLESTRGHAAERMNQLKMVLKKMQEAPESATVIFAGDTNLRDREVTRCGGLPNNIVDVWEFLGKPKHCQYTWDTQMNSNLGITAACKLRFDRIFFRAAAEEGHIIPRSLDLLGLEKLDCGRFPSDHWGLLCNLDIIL
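test system = human TDP2 enzyme | input = TDP2 enzyme at 120 nM final | medium = 50 mM Tris-HCl pH 7.5 with Mg2+, KCl, DTT, BSA | also added = T5PNP substrate, 5 mM | times = 2 h at 37 °C | technique = epi absorbance | benchmarks = high control without enzyme, low control DMSO plus TDP2 | replication = each compound tested once, singlicate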
NSD2 HMT inh – inhibitors of human histone methyltransferase NSD2; NSD2 peptide methylation, AlphaScreen, 120 min; inhibition, % at 12.5 µM; actives 0.54% (n = 310,000); AID 743445; in the data active means inhibition above about 50%
LEDGF integ inh – blocks HIV-1 LEDGF/p75-dependent DNA integration. TR-FRET IN-LEDGF/p75 DNA integration, Eu/Cy5. inhibition, % at 3.7 µM. actives 0.64% (n = 370,000);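 active means inhibition above the screen-wide mean plus 3 SD, cut at about 13% in these data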;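 further: signal is the Cy5 over europium emission ratio at 671 and 618 nm; 0% = plate median of compound wells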
CASP6 VEID inh – blocks human caspase-6 cleavage activity; purified caspase-6, Z-VEID-R110 cleavage fluorescence; inhibition, % at 12.5 µM; actives 0.53% (n = 350,000); AID 686996;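 active means mean inhibition across replicates at least about 35%, with every replicate also reaching that limit, limit read from the data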;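 further: 0% = median of neutral control wells and 100% = no fluorescence left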
Target sequence (P55212 24-179 limits assumed): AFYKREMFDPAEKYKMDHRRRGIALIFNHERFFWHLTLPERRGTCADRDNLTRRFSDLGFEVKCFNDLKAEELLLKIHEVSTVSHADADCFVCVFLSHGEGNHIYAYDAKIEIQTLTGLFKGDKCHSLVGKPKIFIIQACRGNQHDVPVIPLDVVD
Target sequence (P55212 194-293 limits assumed): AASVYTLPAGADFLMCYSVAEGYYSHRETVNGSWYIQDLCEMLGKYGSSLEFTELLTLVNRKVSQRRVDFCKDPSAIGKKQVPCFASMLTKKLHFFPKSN
IN multimer up – activates HIV-1 integrase multimerization in LEDGF counter-screen; actives 17% (n = 2,000); TR-FRET HIV-1 integrase multimerization, biochemical; AID 1053131; activation, % at 7.7 µM; shares compounds with LEDGF integ inh; in the data active means activation above about 8.9%
TR-FRET interf – TR-FRET optical interference, LEDGF/p75 integration counter-screen. shares compounds with LEDGF integ inh. TR-FRET optical interference counterscreen, HIV-1 IN multimerization. 2,000 tested, under 10 active. inhibition, % at 7.7 µM;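 active means inhibition above the mean over all tested compounds plus 3 SD, which no compound reached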;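 further: 0% = integrase with antibodies and DMSO and 100% = antibodies without integrase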
LEDGF integ conf – confirmation of HIV-1 LEDGF/p75-dependent integration inhibitors. shares compounds with LEDGF integ inh. AID 1053136. inhibition, % at 3.7 µM. actives 36% (n = 2,000). TR-FRET LEDGF/p75-dependent HIV-1 integration, biochemical; in the data active means inhibition above about 14%
AlphaScreen art – counter-screen for NSD2 inhibitors: AlphaScreen artifacts | AID 1053174 | shares compounds with NSD2 HMT inh | AlphaScreen artifact counterscreen, preloaded methylated H4 peptide | AC35, µM (top dose mostly 10 µM), inactives show at the top dose activity change, negative = signal loss | actives 9.4% (n = 1,500); call rule not given here
Numbers without * were called inactive; · = not tested or not shown.

SMILES	UHRF1 binding	MBD2 DNA inh	TDP2 absorb	NSD2 HMT inh	LEDGF integ inh	CASP6 VEID inh	IN multimer up	TR-FRET interf	LEDGF integ conf	others
Cc1ccc(Oc2ncccc2N)c2c1CCC2	-3	-8	6	4	2	4	·	·	·
Cn1c(=O)c(C(=O)c2ccc(S(C)(=O)=O)c(Cl)c2Cl)c(O)c2ccccc21	-2	5	14	0	38*	0	0	1	4
Cc1cc(NS(=O)(=O)c2ccc(NC(=O)CSc3nnc(-c4ccncc4)n3Cc3ccco3)cc2)nc(C)n1	7	6	-2	56*	36*	·	1	-5	-9	AlphaScreen art=-1%
COc1ccc(C(=O)NCC(=O)Nc2ccc(-c3ccccc3)cc2)cc1	-1	-2	8	·	18*	-2	11*	-56	-2
Cc1cc(C)cc(CC(=O)N2CCC2(C)C(=O)NS(=O)(=O)c2cccc(OC(F)F)c2)c1 (configuration not stated)	-1	0	-1	-3	17*	2	0	-1	-3
N=C1S/C(=C\c2ccco2)C(=O)N1c1ccc2c(c1)OCO2	2	-1	5	5	15*	13	4	-21	18*
O=C(CCCCCN1C(=O)C2C3C=CC(C3)C2C1=O)Nc1ccc2ncccc2c1 (configuration not stated)	-2	-6	4	95*	22*	·	1	-7	3	AlphaScreen art=-1%
CCN(C[C@H]1N[C@@](Cc2ccccc2)(C(=O)OC)[C@H]2C(=O)N(C)C(=O)[C@@H]12)S(=O)(=O)c1ccc(C(F)(F)F)cc1	-1	3	2	·	-3	3	·	·	·
CN1C(=O)c2cc(NC(=O)c3ccc(F)c(F)c3)ccc2OC[C@@H]2O[C@H](CC(=O)N[C@H]3CCN(Cc4ccccc4)C3)CC[C@H]21	·	·	·	·	·	-2	·	·	·
C/C(CC(=O)Nc1cc(C)ccn1)=N\NC(=O)c1cccc(C)c1	-10	-7	6	2	3	2	·	·	·
CN(C)c1ccc(C(=O)N2CCNC(=O)C2CC(=O)Nc2ccc(F)cc2)cc1 (configuration not stated)	-4	-9	-4	2	1	8	·	·	·
Cc1nn(CCCC(=O)Nc2sc3c(c2C#N)CCC3)c(C)c1[N+](=O)[O-]	1	-1	5	3	18*	·	-1	5	-1
C=CCOc1ccc(/C=C\c2nc(O)c([N+](=O)[O-])c(=O)[nH]2)cc1OCC	1	6	-7	12	7	33	·	·	·
O=C1C=CC(=O)c2c(O)c(N3CCN(CCO)CC3)c(Cl)c(O)c21	18	0	8	103*	26*	93*	91*	-322	78*	AlphaScreen art=-5%
Cc1ccc(S(=O)(=O)Nc2ccc3c(c2)C(=O)N([C@@H](C)CO)C[C@H](C)[C@H](CN(C)C(=O)Cc2ccccc2)OCCCC[C@@H](C)O3)cc1	·	·	·	·	·	1	·	·	·
O=C(NC1CC1)c1sc2cc(F)ccc2c1Cl	-1	-1	4	0	21*	1	0	-1	2
Cc1cccc(CNc2ncnc3ccc(-c4ccc5c(c4)OCO5)cc23)c1	-6	-6	-4	·	15*	1	0	0	-10
O=C(Cc1csc(N2CCOCC2)n1)N/N=C/c1ccc(O)c(O)c1O	5	1	4	77*	55*	19	44*	-157	60*	AlphaScreen art=-9%
COc1ccc(-c2c[nH]c(=O)[nH]c2=O)cc1OC	0	-1	-1	-2	-4	0	·	·	·
COc1ccc(CN2CCN(Cc3cccc(Oc4ccccc4)c3)CC2)c(OC)c1OC	-4	-3	8	1	-1	-3	·	·	·
O=C(O)C(c1ccccc1)N1C(=O)/C(=C\c2ccc(O)c(O)c2)SC1=S (configuration not stated)	1	-2	-6	105*	23*	35	8	-41	51*	AlphaScreen art=7.6µM*
Cc1cc(C)c(-c2csc(NC(=O)C3=COCCO3)n2)cc1C	0	0	-1	-2	5	2	·	·	·
O=C(OCc1cn([C@H]2C[C@H](c3ccccc3)N(CC3CCCCC3)C[C@@H]2O)nn1)c1ccccc1	0	-1	2	·	4	0	·	·	·
COc1ccccc1N1CCN(CCOc2c(OC)cccc2OC)CC1	-1	-4	8	·	-1	·	·	·	·
CNc1ccc(Br)cc(C(=O)/C=C/c2cccc(OC)c2OC)c1=O	1	-6	2	51*	16*	·	2	-11	27*	AlphaScreen art=-8%
SMILES	UHRF1 binding	MBD2 DNA inh	TDP2 absorb	NSD2 HMT inh	LEDGF integ inh	CASP6 VEID inh	IN multimer up	TR-FRET interf	LEDGF integ conf	others
CCCCN1C(=O)C(=Nc2cccc3cnccc23)c2ccccc21	-4	-17	1	74*	16*	-4	1	-6	23*	AlphaScreen art=-1%
COc1ccccc1OCC(=O)N/N=C/C=C/c1ccc([N+](=O)[O-])o1	35*	9	-17	5	38*	6	11*	-57	46*
O=C(NC1CC1)c1sc2cc(Cl)ccc2c1Cl	-3	1	2	1	-2	-2	·	·	·
NS(=O)(=O)c1cccc(NC(=O)c2cccc(-c3ccc(O)cc3)c2)c1	-2	-3	2	1	18*	0	0	-2	-8
O=C(O)c1ccc(N/N=C/c2ccc(-c3ccc(Br)cc3)o2)cc1	4	2	-16	1	12	24	·	·	·
CCCCNC(=O)C1c2ccccc2OCC(=O)N1Cc1ccco1 (configuration not stated)	0	1	4	·	-5	-1	·	·	·
CO[C@H]1CN(C)C(=O)c2ccc(NS(C)(=O)=O)cc2OC[C@H](C)N(Cc2ccccc2)C[C@H]1C	·	·	·	·	·	0	·	·	·
COc1ccccc1C(=O)Nc1ccc(S(=O)(=O)Nc2nccs2)cc1	-1	3	-7	0	-4	1	·	·	·
CO[C@@H]1CN(C)C(=O)c2ccc(NC(C)=O)cc2OC[C@@H](C)N(C(=O)CC2CC2)C[C@H]1C	·	·	·	·	·	-1	·	·	·
CC(=O)C1=C(O)C(=O)N(CCc2c[nH]c3ccccc23)C1c1ccco1 (configuration not stated)	2	-4	7	61*	15*	·	2	-6	13	AlphaScreen art=4%
